ADAM17 inh = ADAM17 inhibitors, primary screen, biochemical, QFRET. Disintegrin and metalloproteinase domain-containing protein 17 (Homo sapiens), P78536. recombinant ADAM17, EDANS/DABCYL FRET peptide cleavage. inhibition, % at 6.95 µM. actives 0.83% (n = 370,000);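 active = inhibition above the mean of compounds lying between control limits plus 3 SD, set per campaign, cut at about 8.5% in these data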;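 note: 0% = DMSO-only wells as the low control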
MPTP block = mitochondrial permeability transition pore inhibitors, primary screen, biochemical, isolated mouse mitochondria, absorbance | Ca2+ swelling absorbance, 30 min | inhibition, % at 10 µM | actives 1.4% (n = 360,000) | AID 602449, 2012;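 active = inhibition of 50% or more, scaled per plate between neutral and stimulator controls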;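 note: 0% = DMSO wells given calcium and 100% = 1 mM EGTA wells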
SKN-1 block = suppressors of acrylamide-induced Pgst-4::GFP reporter in worms, primary screen, SKN-1 inhibitor project, whole organism, uHTS, GFP/RFP fluorescence ratio, strain VP596; C. elegans VP596 Pgst-4::GFP/RFP ratio, 24 h; inhibition, % at 21.8 µM; actives 0.49% (n = 360,000); AID 624304, 2012;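 active = interference check ratio from 0.5 to 1.5 plus GFP to RFP signal ratio inhibition reaching or exceeding a fixed threshold, cut at about 30% in these data, passing the limit was not always enough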
MT1-MMP act inh = blockers of MT1-MMP proenzyme processing, primary screen, HT1080 RFP-PRO-GFP cells, GFP/RFP fluorescence | GFP/RFP ratio fluorescence, overnight; percent of plate control window, DMSO zero | GFP/RFP ratio change, % at 20 µM | actives 0.061% (n = 360,000) | AID 651647, 2012;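 active = GFP/RFP ratio change of at least 30% with cell ATP level not reduced by more than half and red fluorescence within 50% of control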
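Assay system: RFP-PRO-GFP reporter HT1080 cells; read-out basis: GFP/RFP fluorescence ratio; benchmarks: DMSO wells and RFP-L50D-GFP cells; doses: 20 µM single dose, 1% DMSO; schedule: overnight cell settling, then overnight compound exposure, 37 °C, 5% CO2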
ADAM10 inh = human ADAM10 inhibitors, primary screen, biochemical, QFRET, HTS; Disintegrin and metalloproteinase domain-containing protein 10 (Homo sapiens), O14672; inhibition, % at 7 µM; actives 0.62% (n = 370,000); recombinant ADAM10, EDANS/DABCYL FRET peptide cleavage, 3 h;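 active = inhibition above a per-campaign cutoff equal to the mean of compounds falling between control-based bounds plus 3 SD, cut at about 20% in these data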;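 note: 0% = DMSO wells while the 100% control is not disclosed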
Target sequence (O14672 214-748 limits assumed): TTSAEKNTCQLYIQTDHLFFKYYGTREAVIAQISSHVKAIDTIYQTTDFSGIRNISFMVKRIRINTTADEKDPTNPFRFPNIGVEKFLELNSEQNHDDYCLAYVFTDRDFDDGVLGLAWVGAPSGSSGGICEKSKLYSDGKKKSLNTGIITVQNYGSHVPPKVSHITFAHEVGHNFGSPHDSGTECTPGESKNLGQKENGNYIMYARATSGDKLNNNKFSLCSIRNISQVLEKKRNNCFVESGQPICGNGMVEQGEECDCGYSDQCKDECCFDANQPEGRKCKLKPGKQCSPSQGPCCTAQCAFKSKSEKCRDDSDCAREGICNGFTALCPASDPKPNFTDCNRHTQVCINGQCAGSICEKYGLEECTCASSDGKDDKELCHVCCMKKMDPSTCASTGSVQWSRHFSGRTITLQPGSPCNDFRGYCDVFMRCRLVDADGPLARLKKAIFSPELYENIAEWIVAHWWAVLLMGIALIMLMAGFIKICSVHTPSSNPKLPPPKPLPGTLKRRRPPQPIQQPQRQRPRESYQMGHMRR
NR3A LBD binder = binders of NR3A ligand-binding domain, primary screen, biophysical, differential scanning fluorimetry, uHTS; Glutamate receptor ionotropic, NMDA 3A (GRIN3A) ligand-binding domain; NR3A LBD differential scanning fluorimetry, Tm shift; 0% = protein alone, 100% = glycine-bound protein; Tm shift relative to glycine control, % at 25 µM; actives 2.5% (n = 340,000);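 active = melting temperature shift of at least 10% of the positive control shift, at one fixed dose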
ADAM10 counter = ADAM10 inhibitors, counter-screen for ADAM17 exosite inhibitor project, biochemical, FRET, human ADAM10 | actives 47% (n = 2,900) | shares compounds with ADAM17 inh | AID 743256, 2014 | inhibition, % at 6.95 µM | recombinant ADAM10, EDANS/DABCYL FRET peptide cleavage, 3 h;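 active = mean inhibition over the triplicate runs exceeds the activity threshold set in the earlier primary screen, cut at about 20% in these data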;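 note: 0% = DMSO wells and 100% = marimastat wells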
ADAM17 confirm = ADAM17 inhibitors, hit retest, confirmation, biochemical, QFRET peptide cleavage; inhibition, % at 6.95 µM; actives 65% (n = 2,900); recombinant ADAM17, EDANS/DABCYL QFRET peptide cleavage; AID 743257, 2014; shares compounds with ADAM17 inh;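 active = mean inhibition across replicates above the hit cutoff set in the primary screen, cut at about 8.5% in these data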;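 note: 0% = DMSO wells and 100% = marimastat wells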
* marks the source's active call; other numbers are inactive results; nt = not tested or not shown. Rows were chosen to be rich in hits. Some 4.7% of all compounds tested hit in one or more screens of this group.

SMILES	ADAM17 inh	MPTP block	SKN-1 block	MT1-MMP act inh	ADAM10 inh	NR3A LBD binder	ADAM10 counter	ADAM17 confirm
O=C(CN1CCN(c2nc(-c3ccccc3)cs2)CC1)Nc1ccc(Cl)c(Cl)c1	8.8*	nt	nt	nt	13	nt	19	12*
N#Cc1c(F)cccc1N1CCOCC1	-31	-3	6	2	-100	1	nt	nt
COc1ccccc1C(=O)NCCC(=O)N1CC(C)OC(C)C1 (configuration not stated)	-3	-2	-1	1	-11	-1	nt	nt
COc1ccc(-n2c(=S)[nH]c3cc(C(=O)Nc4ccccc4OC)ccc3c2=O)c(OC)c1	9.0*	-1	15	-1	17	-5	28*	12*
COc1ccc(CCN2C(=O)CN(Cc3ccccc3)CC2=O)cc1OC	-3	3	5	-2	-8	2	nt	nt
CN(Cc1ccccc1)C(=O)c1ccc(NC(=O)Cc2ccc(NC(=O)C3CCCN(C(=O)C4CCCCC4)C3)cc2)cc1 (configuration not stated)	10*	8	1	7	15	-5	14	5
N#Cc1c(-c2ccccc2)nc(-c2ccncc2)[nH]c1=O	-2	0	-1	2	-4	-2	nt	nt
CCCCC(=O)N(C)c1c(CC)nc2c(OCC3CCCCC3)cccn12	9.7*	0	8	-22	5	nt	0	3
O=C(/C=C/c1cccc([N+](=O)[O-])c1)c1cccs1	-1	2	8	-9	-4	0	nt	nt
Cc1cccc(N(CC(=O)Nc2ccccc2-c2ccccc2)S(=O)(=O)c2ccccc2)c1C	9.3*	1	5	-10	16	-1	28*	16*
Cc1cc(C)n2nc(C(=O)OCC(=O)Nc3ccc4c(c3)OC(F)(F)O4)nc2n1	-1	-1	-6	1	-3	2	nt	nt
COc1cccc(/C=C/c2ccc3cccc(O)c3n2)c1	5	0	17	3	9	8	nt	nt
CCc1nnc(NS(=O)(=O)c2ccc(NC(=O)c3cccc(Br)c3)cc2)s1	9.6*	-2	10	-4	2	-8	0	3
CC1CCc2nc(NC(=O)CN3CCN(c4ccccc4)CC3)sc2C1 (configuration not stated)	-2	-9	16	3	-2	-1	nt	nt
O=C(NCc1n[nH]c(=S)n1-c1cccc(C(F)(F)F)c1)c1ccc(S(=O)(=O)N2CCCC2)cc1	-3	5	23	-1	0	-1	nt	nt
C[C@@]12C(=O)Nc3ccccc3C(=O)N1[C@H]1c3cc(Br)ccc3OC[C@@H]1[C@@H]2c1ccccc1	8.6*	0	-1	-14	19	-1	20*	11*
COc1ccc(NC(=O)CC2C(=O)N(C)C(=S)N2Cc2ccncc2)cc1 (configuration not stated)	9.1*	0	-10	-4	9	-7	1	2
COc1ccc(S[C@]2(C(=O)N(C)C)CC(=O)N(C(=O)CCc3ccccc3)[C@@H]2c2ccc(OC)cc2)cc1	10*	nt	nt	nt	9	nt	14	9.8*
CC(=O)Oc1ccc(N2C(=O)C3C4C=CC(O4)C3C2=O)cc1 (configuration not stated)	9.8*	1	4	3	-2	4	19	17*

Assay outcomes as filed in PubChem BioAssay.
